# A selection: hits, their analogues and other compounds. The true share with any hit is near 3.5%.
# MrgX1 PAM – human MrgX1 positive allosteric modulation, primary screen; Q96LB2; MrgX1-HEK293, Fluo-4 calcium flux, FDSS; stronger effect = higher value; B-score at 10 µM; 310,000 tested, 0.63% active;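 active = plate-corrected calcium response at least 3 library SD above typical, normal starting fluorescence, not activating the receptor alone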;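 also: compound read alongside a low EC10 to EC30 dose of BAM8-22 agonist; peak minus trough fluorescence over baseline measured at the second addition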
# RGS4 pot – RGS4 potentiation or activation; HEK293 M3R/inducible RGS4, carbachol calcium flux Fluo4; stronger effect = lower value; B-score at 10 µM; 310,000 tested, 0.92% active;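 active = B-score of the integrated calcium signal more than 4 SD below the library mean, with starting fluorescence not abnormally high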;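 also: negative B-score means reduced calcium response which marks RGS4 activation or potentiation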
#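 Reagent: ECmax carbachol challenge; Test system: M3R-expressing HEK293 line, RGS4 induced by doxycycline; Schedule: overnight RGS4 induction, 30 min dye load 37 °C, 20 min compound RT; Detection: calcium dye Fluo4 fluorescence; Read-out: Agonist-evoked peak-minus-minimum fluorescence over baseline, integrated ratio, B score.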
# RGS4 block – human RGS4 inhibition; P49798; HEK293 M3R/RGS4 inducible, Fluo-4 calcium flux; stronger effect = higher value; triggered by carbachol at its EC20; B-score at 10 µM; 310,000 tested, 0.45% active;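 active = B-score, a plate-corrected calcium signal, over three deviations above library mean, with baseline fluorescence within five deviations of library mean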;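 also: RGS4 expression induced by doxycycline in cells with stable M3 receptor; B-score is computed from the integrated fluorescence ratio over baseline after carbachol; higher B-score means a larger calcium signal and so more RGS4 inhibition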
# Target sequence (P49798 whole entry, looked up): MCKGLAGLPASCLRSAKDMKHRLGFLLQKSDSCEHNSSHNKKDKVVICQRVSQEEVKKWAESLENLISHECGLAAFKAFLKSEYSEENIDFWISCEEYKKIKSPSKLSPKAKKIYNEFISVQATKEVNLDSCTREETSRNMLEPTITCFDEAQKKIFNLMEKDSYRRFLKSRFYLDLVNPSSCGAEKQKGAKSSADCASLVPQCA
# MrgX1 agonist – human MrgX1 receptor agonism, primary screen | Q96LB2 | MrgX1-HEK293 cells, Fluo-4 calcium fluorescence, agonist mode; stronger effect = higher value | B-score at 10 µM | 310,000 tested, 0.44% active;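 active = calcium response B-score plate-corrected fluorescence ratio at least 3 library SD, with starting fluorescence B-score inside 5 SD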
#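 System – MrgX1-expressing HEK293 cells · Incubation – cells plated overnight, dye loaded 0.5 h 37 °C, 0.5 h room temperature · Technique – kinetic Fluo-4 NW fluorescence of intracellular calcium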
# MrgX1 antag – antagonists of human MrgX1 receptor; B-score at 10 µM; MRGX1-HEK293 calcium flux, Fluo-4, BAM8-22 antagonism; stronger effect = lower value; 310,000 tested, 1.3% active; Q96LB2;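 active = calcium-response B-score plate-corrected more than 3 library SD below zero, starting fluorescence within 5 deviations, no agonist response on first addition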;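 also: peak minus trough fluorescence over baseline after final BAM8-22 challenge near maximal dose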
# RGS4 inh valid – validation of RGS4 inhibitors | shares compounds with RGS4 block | HEK293 M3R/RGS4, carbachol calcium Fluo-4 fluorescence; carbachol added at its EC20; 0 = buffer wells, 100 = carbachol control | AID 492999 | 1,700 tested, 65% active | calcium response, % at 10 µM;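 active = duplicate-averaged calcium response above the buffer-only control mean plus 5 SD of those controls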;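 also: integrated fluorescence ratio F max minus min over baseline F0; higher response in RGS4-induced cells means RGS4 inhibition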
# RGS4 uninduced – counter-screen for RGS4 inhibitors: effect in non-induced cells; shares compounds with RGS4 block; HEK293 M3R non-induced, carbachol calcium Fluo-4; submaximal (EC20) carbachol stimulus; buffer wells 0%, carbachol control wells 100%; activity (percent), % at 10 µM; 1,900 tested, 20% active; AID 493000; call rule not given here;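 also: RGS4 induction absent so cells express M3R without RGS4; higher means more calcium signal and flags a non-specific hit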
# RGS4 inh ctr2 – second counter-screen for RGS4 inhibitors: non-induced cells without carbachol | shares compounds with RGS4 block | HEK293 M3R/RGS4 non-induced, Fluo-4 calcium, no carbachol; normalised: buffer wells 0%, carbachol wells 100% | calcium response (agonist-mode artifact), % at 10 µM | 1,900 tested, 22% active | AID 493001;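 active = duplicate-averaged calcium rise in uninduced cells above buffer wells' mean plus 5 SD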
# Hits are given with their value; . = inactive; / = no result shown.
SMILES,MrgX1 PAM,RGS4 pot,RGS4 block,MrgX1 agonist,MrgX1 antag,RGS4 inh valid,RGS4 uninduced,RGS4 inh ctr2
CCN1CCN(C(=O)CN(CC)S(=O)(=O)c2ccc3ccccc3c2)CC1,.,.,.,.,.,/,/,/
C=C(C)COc1ccc(-c2nc(N)ncc2Oc2ccccc2OC)c(O)c1,.,/,/,.,.,/,/,/
Cc1ccc(Nc2nc(N)c3ccccc3n2)cc1Cl,.,.,7.3,.,.,9.5%,.,.
N#CC1=C2N=C(N)c3ccccc3N2C2=C(C(=O)CCC2)C1c1ccc(F)cc1 (configuration not stated),.,.,.,.,.,/,.,.
Cc1sc(NC(=O)c2cc(-c3ccc(Cl)cc3)nc3ccccc23)c(C(N)=O)c1C,.,.,.,.,.,/,/,/
COc1ccccc1NC(=O)CC1S/C(=N/N=C2\CCCc3ccccc32)NC1=O (configuration not stated),.,.,6.1,.,.,60%,62%,.
COc1cc(NC(=O)c2ccc([N+](=O)[O-])cc2)ccc1NC(=O)C(C)C,.,.,.,.,.,/,/,/
COc1ccc(/C=C2/C(=O)ON=C2C)cc1Cl,.,.,.,.,.,/,/,/
COc1cc(/C=C2/C(=O)ON=C2c2ccccc2)ccc1O,.,.,11,28,.,38%,.,97%
CCN(Cc1ccncc1)Cc1c(O)ccc2cc(Br)ccc12,/,.,4.8,/,/,.,.,.
CCOCCCNC(=O)c1cc(Nc2ccc(OC)cc2OC)nc2ccccc12,.,.,.,.,.,/,/,/
C[n+]1ccccc1/C=C/c1ccc([N+](=O)[O-])cc1,.,.,.,.,.,/,/,/
COc1ccc(C2C(C(=O)O)CCC(=O)N2c2ccc(C)cc2)cc1OC (configuration not stated),.,.,.,.,.,/,/,/
CCOc1ccc(OCCCC(=O)N(C)CC(=O)Nc2ccc(N3CCOCC3)cc2)cc1,.,.,.,.,.,/,/,/
O=C(Nc1cnc2ccccn2c1=O)c1ccc(Cl)cc1,.,.,4.8,.,.,.,.,.
COC(OC)c1ccnc(-c2ccc(OC(C)=O)cc2)n1,.,.,.,.,.,/,/,/
O=S(=O)(Nc1ccc(S(=O)(=O)Nc2nccs2)cc1)c1ccc2c(c1)OCCO2,.,.,.,.,.,.,.,.
COc1ccc(C(C[N+](=O)[O-])C2(c3ccc(OC)c(OC)c3)C(=O)c3ccccc3C2=O)cc1 (configuration not stated),.,.,16,.,.,60%,37%,.
CC(=O)Nc1cccc(C(=O)/C=C/c2ccc(C)cc2)c1,.,.,.,.,.,.,.,.
CC(OC(=O)c1ccc(Cl)c(S(=O)(=O)N2CCOCC2)c1)C(=O)Nc1ccc(S(N)(=O)=O)cc1 (configuration not stated),.,.,.,.,.,/,/,/
CCCCc1nc2n[nH]c(N)c2c2c1CSC(C)(C)C2,.,.,4.67,.,.,.,.,.
OC(COc1ccc(CNCCc2ccccc2F)cc1)CN1CCCCC1 (configuration not stated),.,.,.,.,.,/,/,/
C/C(=N\NC(=O)c1cccc(S(=O)(=O)N2CCOCC2)c1)c1cc2ccccc2o1,.,.,.,.,.,/,/,/
CCOCCCn1c(=S)[nH]c2cc(C(=O)NCCOC)ccc2c1=O,.,.,.,.,.,/,/,/
COc1ccc(C(C)NC(=O)CC23CC4CC(CC(C4)C2)C3)cc1 (configuration not stated),.,.,.,.,.,/,/,/
CN(Cc1cnccn1)C(=O)CC1C(=O)NCCN1Cc1ccc(F)cc1Cl (configuration not stated),.,.,4.8,.,.,.,.,82%

# Bioassay records as filed in PubChem BioAssay.
